Source: ChEMBL document CHEMBL4732167, “Structure based design, synthesis, and biological evaluation of imidazole derivatives targeting dihydropteroate synthase enzyme” (Bioorg Med Chem Lett, 2021)
In brackets after ≈: the same amount, converted by molar mass.

Test system: Staphylococcus aureus
Assay: Antibacterial activity against Staphylococcus aureus MTCC 96 assessed as bacterial growth inhibition
Format: functional
Settings: not given
With `CC(=O)c1c(C)nc(SCC(=O)Nc2ccc(OCc3ccccc3)cc2)n1-c1ccc(F)cc1` the MIC was 500 µg/mL (≈ 1020 µM). `CC(=O)c1c(C)nc(SCC(=O)Nc2ccc(OCc3ccc(Cl)cc3)cc2)n1-c1ccccc1` showed an MIC of 250 µg/mL (≈ 494 µM).

Test system: Escherichia coli
Assay: Antibacterial activity against Escherichia coli MTCC 443 assessed as bacterial growth inhibition
Format: functional
Settings: not given
`CC(=O)c1c(C)nc(SCC(=O)Nc2ccc(OCc3ccccc3)cc2)n1-c1ccc(F)cc1` gave an MIC of 100 µg/mL (≈ 204 µM). `CC(=O)c1c(C)nc(SCC(=O)Nc2ccc(OCc3ccc(Cl)cc3)cc2)n1-c1ccccc1` gave an MIC of 100 µg/mL (≈ 198 µM).

Test system: Pseudomonas aeruginosa
Assay: Antibacterial activity against Pseudomonas aeruginosa MTCC 1688 assessed as bacterial growth inhibition
Format: functional
Settings: not given
`CC(=O)c1c(C)nc(SCC(=O)Nc2ccc(OCc3ccccc3)cc2)n1-c1ccc(F)cc1` showed an MIC of 125 µg/mL (≈ 255 µM). `CC(=O)c1c(C)nc(SCC(=O)Nc2ccc(OCc3ccc(Cl)cc3)cc2)n1-c1ccccc1` gave an MIC of 25 µg/mL (≈ 49.4 µM).

Test system: Aspergillus niger
Assay: Antifungal activity against Aspergillus niger MTCC 282 assessed as fungal growth inhibition
Format: functional
Settings: not given
With `CC(=O)c1c(C)nc(SCC(=O)Nc2ccc(OCc3ccccc3)cc2)n1-c1ccc(F)cc1` the MFC was greater than 1000 µg/mL. `CC(=O)c1c(C)nc(SCC(=O)Nc2ccc(OCc3ccc(Cl)cc3)cc2)n1-c1ccccc1` gave an MFC of 500 µg/mL (≈ 988 µM).

Test system: Candida albicans
Assay: Antifungal activity against Candida albicans MTCC 227 assessed as fungal growth inhibition
Format: functional
Settings: not given
Compound `CC(=O)c1c(C)nc(SCC(=O)Nc2ccc(OCc3ccccc3)cc2)n1-c1ccc(F)cc1` has an MFC of 1000 µg/mL (≈ 2040 µM). `CC(=O)c1c(C)nc(SCC(=O)Nc2ccc(OCc3ccc(Cl)cc3)cc2)n1-c1ccccc1` showed an MFC greater than 1000 µg/mL.

Test system: Streptococcus pyogenes
Assay: Antibacterial activity against Streptococcus pyogenes MTCC 442 assessed as bacterial growth inhibition
Format: functional
Settings: not given
In the case of `CC(=O)c1c(C)nc(SCC(=O)Nc2ccc(OCc3ccccc3)cc2)n1-c1ccc(F)cc1`, the MIC is reported as 250 µg/mL (≈ 511 µM). `CC(=O)c1c(C)nc(SCC(=O)Nc2ccc(OCc3ccc(Cl)cc3)cc2)n1-c1ccccc1` showed an MIC of 62.5 µg/mL (≈ 124 µM).

Test system: Aspergillus clavatus
Assay: Antifungal activity against Aspergillus clavatus MTCC 1323 assessed as fungal growth inhibition
Format: functional
Settings: not given
With `CC(=O)c1c(C)nc(SCC(=O)Nc2ccc(OCc3ccccc3)cc2)n1-c1ccc(F)cc1` the MFC was greater than 1000 µg/mL. With `CC(=O)c1c(C)nc(SCC(=O)Nc2ccc(OCc3ccc(Cl)cc3)cc2)n1-c1ccccc1` the MFC was 500 µg/mL (≈ 988 µM).

Test system: Mycobacterium tuberculosis
Assay: Antibacterial activity against Mycobacterium tuberculosis H37Rv assessed as bacterial growth inhibition
Format: functional
Settings: not given
With `CC(=O)c1c(C)nc(SCC(=O)Nc2ccc(OCc3ccccc3)cc2)n1-c1ccc(F)cc1` the MIC was 62.5 µg/mL (≈ 128 µM). For `CC(=O)c1c(C)nc(SCC(=O)Nc2ccc(OCc3ccc(Cl)cc3)cc2)n1-c1ccccc1`, the MIC was 12.5 µg/mL (≈ 24.7 µM).

Test system: Plasmodium falciparum
Assay: Antimalarial activity against Plasmodium falciparum assessed as parasite growth inhibition
Format: functional, organism-based
Settings: not given
`CC(=O)c1c(C)nc(SCC(=O)Nc2ccc(OCc3ccccc3)cc2)n1-c1ccc(F)cc1` gave an IC50 of 0.45 µg/mL (≈ 0.919 µM). `CC(=O)c1c(C)nc(SCC(=O)Nc2ccc(OCc3ccc(Cl)cc3)cc2)n1-c1ccccc1` showed an IC50 of 1.45 µg/mL (≈ 2.87 µM).

Test system: Bacteria
Assay: Antibacterial activity against ESBL-producing bacteria assessed as bacterial growth inhibition
Format: functional
Settings: not given
Outline: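 Values are minimum inhibitory concentrations (MIC) in µg/mL, determined at an outside microbiology laboratory.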
For `CC(=O)c1c(C)nc(SCC(=O)Nc2ccc(OCc3ccccc3)cc2)n1-c1ccc(F)cc1`, the MIC was 125 µg/mL (≈ 255 µM). In the case of `CC(=O)c1c(C)nc(SCC(=O)Nc2ccc(OCc3ccc(Cl)cc3)cc2)n1-c1ccccc1`, the MIC is reported as 125 µg/mL (≈ 247 µM).

Test system: Enterococcus
Assay: Antibacterial activity against vancomycin-resistant Enterococcus assessed as inhibition of bacterial growth
Format: functional
Settings: not given
Outline: (§1)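 Growth inhibition of the drug-resistant strain was read out as the minimum inhibitory concentration (MIC), reported in µg/mL. The same protocol was also run on an ESBL strain.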
Work on `CC(=O)c1c(C)nc(SCC(=O)Nc2ccc(OCc3ccccc3)cc2)n1-c1ccc(F)cc1` yielded an MIC of 250 µg/mL (≈ 511 µM). In the case of `CC(=O)c1c(C)nc(SCC(=O)Nc2ccc(OCc3ccc(Cl)cc3)cc2)n1-c1ccccc1`, the MIC is reported as 100 µg/mL (≈ 198 µM).

Test system: Staphylococcus aureus
Assay: Antibacterial activity against methicillin-resistant Staphylococcus aureus assessed as inhibition of bacterial growth
Format: functional
Settings: not given
Outline: as §1
Compound `CC(=O)c1c(C)nc(SCC(=O)Nc2ccc(OCc3ccccc3)cc2)n1-c1ccc(F)cc1` has an MIC of 1000 µg/mL (≈ 2040 µM). For `CC(=O)c1c(C)nc(SCC(=O)Nc2ccc(OCc3ccc(Cl)cc3)cc2)n1-c1ccccc1`, the MIC was 100 µg/mL (≈ 198 µM).

Test system: not listed separately
Assay: Antioxidant activity assessed as DPPH radical scavenging activity at 25 ug/ml (reference value: 22 to 40.2 %)
Format: functional
Settings: dose 25.0 µg/ml
Outline: (§2)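 DPPH radical scavenging was measured at 0, 25, 50, 75 and 100 µg/ml of each compound. Ascorbic acid was the reference.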
For `CC(=O)c1c(C)nc(SCC(=O)Nc2ccc(OCc3ccccc3)cc2)n1-c1ccc(F)cc1`, the Activity was 46.8%. In the case of `CC(=O)c1c(C)nc(SCC(=O)Nc2ccc(OCc3ccc(Cl)cc3)cc2)n1-c1ccccc1`, the Activity is reported as 52.1%.

Test system: not listed separately
Assay: Antioxidant activity assessed as DPPH radical scavenging activity at 50 ug/ml (reference value: 22 to 40.2 %)
Format: functional
Settings: dose 50.0 µg/ml
Outline: as §2
Work on `CC(=O)c1c(C)nc(SCC(=O)Nc2ccc(OCc3ccccc3)cc2)n1-c1ccc(F)cc1` yielded an Activity of 56.2%. In the case of `CC(=O)c1c(C)nc(SCC(=O)Nc2ccc(OCc3ccc(Cl)cc3)cc2)n1-c1ccccc1`, the Activity is reported as 68.2%.

Test system: not listed separately
Assay: Antioxidant activity assessed as DPPH radical scavenging activity at 75 ug/ml (reference value: 22 to 40.2 %)
Format: functional
Settings: dose 75.0 µg/ml
Outline: as §2
`CC(=O)c1c(C)nc(SCC(=O)Nc2ccc(OCc3ccccc3)cc2)n1-c1ccc(F)cc1` gave an Activity of 62.3%. In the case of `CC(=O)c1c(C)nc(SCC(=O)Nc2ccc(OCc3ccc(Cl)cc3)cc2)n1-c1ccccc1`, the Activity is reported as 76%.

Test system: not listed separately
Assay: Antioxidant activity assessed as DPPH radical scavenging activity at 100 ug/ml (reference value: 22 to 40.2 %)
Format: functional
Settings: dose 100.0 µg/ml
Outline: as §2
Work on `CC(=O)c1c(C)nc(SCC(=O)Nc2ccc(OCc3ccccc3)cc2)n1-c1ccc(F)cc1` yielded an Activity of 84.7%. Work on `CC(=O)c1c(C)nc(SCC(=O)Nc2ccc(OCc3ccc(Cl)cc3)cc2)n1-c1ccccc1` yielded an Activity of 84.7%.

Test system: not listed separately
Assay: Antioxidant activity assessed as nitric oxide radical scavenging activity at 25 ug/ml (reference value: 25.8 to 41.6 %)
Format: functional
Settings: dose 25.0 µg/ml
Outline: (§3)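 Nitric oxide radical scavenging was tested at 0, 25, 50, 75 and 100 µg/ml of compound.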
`CC(=O)c1c(C)nc(SCC(=O)Nc2ccc(OCc3ccccc3)cc2)n1-c1ccc(F)cc1` showed an Activity of 45.7%. Compound `CC(=O)c1c(C)nc(SCC(=O)Nc2ccc(OCc3ccc(Cl)cc3)cc2)n1-c1ccccc1` has an Activity of 49.5%.

Test system: not listed separately
Assay: Antioxidant activity assessed as nitric oxide radical scavenging activity at 50 ug/ml (reference value: 25.8 to 41.6 %)
Format: functional
Settings: dose 50.0 µg/ml
Outline: as §3
With `CC(=O)c1c(C)nc(SCC(=O)Nc2ccc(OCc3ccccc3)cc2)n1-c1ccc(F)cc1` the Activity was 60.8%. With `CC(=O)c1c(C)nc(SCC(=O)Nc2ccc(OCc3ccc(Cl)cc3)cc2)n1-c1ccccc1` the Activity was 61.4%.

Test system: not listed separately
Assay: Antioxidant activity assessed as nitric oxide radical scavenging activity at 75 ug/ml (reference value: 25.8 to 41.6 %)
Format: functional
Settings: dose 75.0 µg/ml
Outline: as §3
`CC(=O)c1c(C)nc(SCC(=O)Nc2ccc(OCc3ccccc3)cc2)n1-c1ccc(F)cc1` gave an Activity of 72.4%. `CC(=O)c1c(C)nc(SCC(=O)Nc2ccc(OCc3ccc(Cl)cc3)cc2)n1-c1ccccc1` gave an Activity of 76.9%.

Test system: not listed separately
Assay: Antioxidant activity assessed as nitric oxide radical scavenging activity at 100 ug/ml (reference value: 25.8 to 41.6 %)
Format: functional
Settings: dose 100.0 µg/ml
Outline: as §3
`CC(=O)c1c(C)nc(SCC(=O)Nc2ccc(OCc3ccccc3)cc2)n1-c1ccc(F)cc1` showed an Activity of 85.9%. `CC(=O)c1c(C)nc(SCC(=O)Nc2ccc(OCc3ccc(Cl)cc3)cc2)n1-c1ccccc1` showed an Activity of 88.4%.

Test system: not listed separately
Assay: Antioxidant activity assessed as hydrogen peroxide radical scavenging activity at 25 ug/ml (reference value: 23.6 to 43.1 %)
Format: functional
Settings: dose 25.0 µg/ml
Outline: (§4)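 Hydrogen peroxide scavenging was measured across a compound series of 0, 25, 50, 75 and 100 µg/ml.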
`CC(=O)c1c(C)nc(SCC(=O)Nc2ccc(OCc3ccccc3)cc2)n1-c1ccc(F)cc1` gave an Activity of 47.4%. In the case of `CC(=O)c1c(C)nc(SCC(=O)Nc2ccc(OCc3ccc(Cl)cc3)cc2)n1-c1ccccc1`, the Activity is reported as 42.6%.

Test system: not listed separately
Assay: Antioxidant activity assessed as hydrogen peroxide radical scavenging activity at 50 ug/ml (reference value: 23.6 to 43.1 %)
Format: functional
Settings: dose 50.0 µg/ml
Outline: as §4
In the case of `CC(=O)c1c(C)nc(SCC(=O)Nc2ccc(OCc3ccccc3)cc2)n1-c1ccc(F)cc1`, the Activity is reported as 63.7%. With `CC(=O)c1c(C)nc(SCC(=O)Nc2ccc(OCc3ccc(Cl)cc3)cc2)n1-c1ccccc1` the Activity was 59.4%.

Test system: not listed separately
Assay: Antioxidant activity assessed as hydrogen peroxide radical scavenging activity at 75 ug/ml (reference value: 23.6 to 43.1 %)
Format: functional
Settings: dose 75.0 µg/ml
Outline: as §4
With `CC(=O)c1c(C)nc(SCC(=O)Nc2ccc(OCc3ccccc3)cc2)n1-c1ccc(F)cc1` the Activity was 84%. Compound `CC(=O)c1c(C)nc(SCC(=O)Nc2ccc(OCc3ccc(Cl)cc3)cc2)n1-c1ccccc1` has an Activity of 67.3%.

Test system: not listed separately
Assay: Antioxidant activity assessed as hydrogen peroxide radical scavenging activity at 100 ug/ml (reference value: 23.6 to 43.1 %)
Format: functional
Settings: dose 100.0 µg/ml
Outline: as §4
For `CC(=O)c1c(C)nc(SCC(=O)Nc2ccc(OCc3ccccc3)cc2)n1-c1ccc(F)cc1`, the Activity was 91.8%. Compound `CC(=O)c1c(C)nc(SCC(=O)Nc2ccc(OCc3ccc(Cl)cc3)cc2)n1-c1ccccc1` has an Activity of 79.6%.
